According to ChEMBL document CHEMBL1909591, “Design, synthesis, and SAR studies of novel polycyclic acids as potent and selective inhibitors of human 11β-hydroxysteroid dehydrogenase type 1 (11β-HSD-1)” (Bioorg Med Chem Lett, 2011):
pEC50, pIC50: −log10 of the molar value. Active and inactive are the calls of the source. The calls are words filed in the database; no cut-off is given here.

Experiments:
[1] = Metabolic stability in human liver microsomes assessed as compound remaining after 10 mins; format: ADME, Microsome; conditions: liver microsomes, read-out: Stability
[2] = Metabolic stability in mouse liver microsomes assessed as compound remaining after 10 mins; format: ADME, Microsome; conditions: liver microsomes, read-out: Stability
[3] = target: 11-beta-hydroxysteroid dehydrogenase 1 (Mus musculus, UniProt P50172); experiment: Inhibition of mouse 11beta-HSD-1
[4] = target: T1, 11-beta-hydroxysteroid dehydrogenase type 2 (Homo sapiens) (UniProt P80365); experiment: Inhibition of human 11beta-HSD-2 at 10 uM
T1 sequence (whole entry): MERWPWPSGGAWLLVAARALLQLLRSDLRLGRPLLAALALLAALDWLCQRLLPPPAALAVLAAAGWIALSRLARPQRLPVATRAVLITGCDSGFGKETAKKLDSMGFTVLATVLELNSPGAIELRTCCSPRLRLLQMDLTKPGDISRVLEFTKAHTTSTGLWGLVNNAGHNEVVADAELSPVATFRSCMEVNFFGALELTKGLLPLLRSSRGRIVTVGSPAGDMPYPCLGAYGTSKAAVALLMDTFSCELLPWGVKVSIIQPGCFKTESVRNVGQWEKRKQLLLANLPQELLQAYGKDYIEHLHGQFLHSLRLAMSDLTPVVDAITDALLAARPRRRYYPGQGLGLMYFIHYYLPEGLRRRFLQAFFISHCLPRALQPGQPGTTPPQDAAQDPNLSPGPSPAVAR

[5] = target: T2, Cytochrome P450 1A2 (Homo sapiens, UniProt P05177); experiment: Inhibition of CYP1A2; format: ADME
T2 sequence (P05177 whole entry): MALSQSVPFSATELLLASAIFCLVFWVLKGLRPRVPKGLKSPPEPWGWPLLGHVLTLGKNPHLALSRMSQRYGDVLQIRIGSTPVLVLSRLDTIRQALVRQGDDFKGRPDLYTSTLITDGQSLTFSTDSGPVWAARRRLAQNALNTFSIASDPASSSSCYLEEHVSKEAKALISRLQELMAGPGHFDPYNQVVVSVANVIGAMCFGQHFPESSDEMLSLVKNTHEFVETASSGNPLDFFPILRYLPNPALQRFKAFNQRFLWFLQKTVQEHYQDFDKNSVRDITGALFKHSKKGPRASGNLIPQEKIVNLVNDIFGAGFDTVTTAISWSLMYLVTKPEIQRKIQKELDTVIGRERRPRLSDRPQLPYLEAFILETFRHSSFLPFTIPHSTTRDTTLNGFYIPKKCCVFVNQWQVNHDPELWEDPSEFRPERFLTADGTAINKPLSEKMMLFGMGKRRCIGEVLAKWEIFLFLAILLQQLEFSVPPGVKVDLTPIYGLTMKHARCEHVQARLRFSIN

[6] = target: Cytochrome P450 2C9 (Homo sapiens, UniProt P11712); experiment: Inhibition of CYP2C9; format: ADME
[7] = target: Cytochrome P450 2C19 (Homo sapiens, UniProt P33261); experiment: Inhibition of CYP2C19; format: ADME
[8] = target: Cytochrome P450 2D6 (Homo sapiens, UniProt P10635); experiment: Inhibition of CYP2D6; format: ADME
[9] = target: Cytochrome P450 3A4 (Homo sapiens, UniProt P08684); experiment: Inhibition of CYP3A4; format: ADME
[10] = target: T3, Nuclear receptor subfamily 1 group I member 2 (Homo sapiens, UniProt O75469); experiment: Transactivation of PXR
T3 sequence (O75469 whole entry): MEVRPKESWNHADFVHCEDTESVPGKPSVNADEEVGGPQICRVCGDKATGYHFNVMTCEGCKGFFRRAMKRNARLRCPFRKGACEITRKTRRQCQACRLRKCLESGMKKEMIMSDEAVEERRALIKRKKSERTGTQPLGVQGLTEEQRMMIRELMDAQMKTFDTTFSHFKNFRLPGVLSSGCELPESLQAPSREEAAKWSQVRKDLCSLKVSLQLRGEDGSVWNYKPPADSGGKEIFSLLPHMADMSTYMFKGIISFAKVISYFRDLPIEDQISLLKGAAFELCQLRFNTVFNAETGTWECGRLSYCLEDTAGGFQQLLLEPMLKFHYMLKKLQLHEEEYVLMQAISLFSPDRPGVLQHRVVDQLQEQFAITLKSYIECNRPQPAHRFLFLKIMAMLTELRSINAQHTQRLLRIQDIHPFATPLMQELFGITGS

[11] = Cmax in mouse at 30 umol/kg; format: ADME, organism-based; design: dose 30 umol/kg; conditions: in vivo
How it was run: (§1)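 Oral dosing in mice, with the compound in water containing 0.5% methocel and 0.1% Tween 80. Plasma concentrations were measured at 1, 4 and 8 h after dosing.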

[12] = AUC (0 to 8 hrs) in mouse at 30 umol/kg; format: ADME, organism-based; design: time < 8 hr, dose 30 umol/kg; conditions: plasma; how it was run: as §1
[13] = target: Voltage-gated inwardly rectifying potassium channel KCNH2 (Homo sapiens, UniProt Q12809); experiment: Inhibition of human ERG
[14] = target: T4, Peroxisome proliferator-activated receptor alpha (Homo sapiens) (UniProt Q07869); experiment: Activation of PPARalpha up to 30 uM
T4 sequence (whole entry): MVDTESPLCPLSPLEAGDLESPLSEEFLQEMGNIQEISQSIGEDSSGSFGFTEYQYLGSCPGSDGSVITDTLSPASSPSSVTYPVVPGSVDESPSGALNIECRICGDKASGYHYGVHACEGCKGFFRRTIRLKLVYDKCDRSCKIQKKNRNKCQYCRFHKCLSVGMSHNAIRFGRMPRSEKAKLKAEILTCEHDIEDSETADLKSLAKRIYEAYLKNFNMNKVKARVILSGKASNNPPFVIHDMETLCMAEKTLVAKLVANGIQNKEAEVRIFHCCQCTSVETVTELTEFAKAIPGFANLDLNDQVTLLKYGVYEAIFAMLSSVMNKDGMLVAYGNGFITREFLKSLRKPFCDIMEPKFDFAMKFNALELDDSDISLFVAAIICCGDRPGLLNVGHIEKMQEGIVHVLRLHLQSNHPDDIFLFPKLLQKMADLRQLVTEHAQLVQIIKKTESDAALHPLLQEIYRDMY

[15] = target: T5, Peroxisome proliferator-activated receptor gamma (Homo sapiens) (UniProt P37231); experiment: Activation of PPARgamma up to 30 uM
T5 sequence (whole entry): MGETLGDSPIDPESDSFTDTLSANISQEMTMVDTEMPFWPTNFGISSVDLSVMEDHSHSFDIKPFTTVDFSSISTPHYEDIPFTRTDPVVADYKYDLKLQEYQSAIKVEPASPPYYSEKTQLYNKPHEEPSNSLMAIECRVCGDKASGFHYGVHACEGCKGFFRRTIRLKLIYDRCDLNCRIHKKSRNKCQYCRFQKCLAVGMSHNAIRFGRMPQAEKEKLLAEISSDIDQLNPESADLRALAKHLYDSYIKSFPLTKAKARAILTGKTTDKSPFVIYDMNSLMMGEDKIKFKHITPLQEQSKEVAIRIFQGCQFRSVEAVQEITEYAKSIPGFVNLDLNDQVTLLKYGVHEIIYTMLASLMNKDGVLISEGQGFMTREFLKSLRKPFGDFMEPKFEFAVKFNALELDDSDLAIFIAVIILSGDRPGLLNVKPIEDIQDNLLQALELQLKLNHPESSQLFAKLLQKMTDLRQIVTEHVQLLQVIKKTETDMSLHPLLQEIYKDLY

[16] = target: T6, Peroxisome proliferator-activated receptor delta (Homo sapiens) (UniProt Q03181); experiment: Activation of PPARdelta up to 30 uM
T6 sequence (whole entry): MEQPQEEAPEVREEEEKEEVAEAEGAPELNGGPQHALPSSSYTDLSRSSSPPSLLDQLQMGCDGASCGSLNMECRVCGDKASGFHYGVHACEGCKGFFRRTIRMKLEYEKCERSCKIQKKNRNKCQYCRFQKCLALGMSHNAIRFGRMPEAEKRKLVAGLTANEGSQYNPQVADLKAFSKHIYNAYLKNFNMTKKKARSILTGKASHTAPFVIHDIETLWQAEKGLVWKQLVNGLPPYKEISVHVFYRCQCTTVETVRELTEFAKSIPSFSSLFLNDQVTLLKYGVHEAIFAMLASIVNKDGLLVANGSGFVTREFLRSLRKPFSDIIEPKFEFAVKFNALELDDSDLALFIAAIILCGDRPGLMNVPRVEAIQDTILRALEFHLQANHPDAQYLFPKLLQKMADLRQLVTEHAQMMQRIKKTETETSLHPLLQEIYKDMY

[17] = target: 11-beta-hydroxysteroid dehydrogenase type 2 (Homo sapiens) (UniProt P80365); experiment: Inhibition of human 11beta-HSD-2

Chain of Cytochrome P450 2C19 (P33261 whole entry): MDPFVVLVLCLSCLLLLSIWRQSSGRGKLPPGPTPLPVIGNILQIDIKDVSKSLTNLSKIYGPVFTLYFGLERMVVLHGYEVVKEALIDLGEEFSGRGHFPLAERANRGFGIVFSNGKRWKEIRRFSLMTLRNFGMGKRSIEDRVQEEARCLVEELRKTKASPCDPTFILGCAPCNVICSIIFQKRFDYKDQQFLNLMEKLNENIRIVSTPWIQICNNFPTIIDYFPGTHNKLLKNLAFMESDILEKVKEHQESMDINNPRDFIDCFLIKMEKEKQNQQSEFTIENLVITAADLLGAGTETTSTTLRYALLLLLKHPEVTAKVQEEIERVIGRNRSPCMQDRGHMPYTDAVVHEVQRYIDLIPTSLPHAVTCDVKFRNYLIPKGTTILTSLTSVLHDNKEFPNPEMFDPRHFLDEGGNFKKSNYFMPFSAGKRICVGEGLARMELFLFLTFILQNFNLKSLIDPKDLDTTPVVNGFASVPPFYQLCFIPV
Chain of Voltage-gated inwardly rectifying potassium channel KCNH2 (Q12809 whole entry): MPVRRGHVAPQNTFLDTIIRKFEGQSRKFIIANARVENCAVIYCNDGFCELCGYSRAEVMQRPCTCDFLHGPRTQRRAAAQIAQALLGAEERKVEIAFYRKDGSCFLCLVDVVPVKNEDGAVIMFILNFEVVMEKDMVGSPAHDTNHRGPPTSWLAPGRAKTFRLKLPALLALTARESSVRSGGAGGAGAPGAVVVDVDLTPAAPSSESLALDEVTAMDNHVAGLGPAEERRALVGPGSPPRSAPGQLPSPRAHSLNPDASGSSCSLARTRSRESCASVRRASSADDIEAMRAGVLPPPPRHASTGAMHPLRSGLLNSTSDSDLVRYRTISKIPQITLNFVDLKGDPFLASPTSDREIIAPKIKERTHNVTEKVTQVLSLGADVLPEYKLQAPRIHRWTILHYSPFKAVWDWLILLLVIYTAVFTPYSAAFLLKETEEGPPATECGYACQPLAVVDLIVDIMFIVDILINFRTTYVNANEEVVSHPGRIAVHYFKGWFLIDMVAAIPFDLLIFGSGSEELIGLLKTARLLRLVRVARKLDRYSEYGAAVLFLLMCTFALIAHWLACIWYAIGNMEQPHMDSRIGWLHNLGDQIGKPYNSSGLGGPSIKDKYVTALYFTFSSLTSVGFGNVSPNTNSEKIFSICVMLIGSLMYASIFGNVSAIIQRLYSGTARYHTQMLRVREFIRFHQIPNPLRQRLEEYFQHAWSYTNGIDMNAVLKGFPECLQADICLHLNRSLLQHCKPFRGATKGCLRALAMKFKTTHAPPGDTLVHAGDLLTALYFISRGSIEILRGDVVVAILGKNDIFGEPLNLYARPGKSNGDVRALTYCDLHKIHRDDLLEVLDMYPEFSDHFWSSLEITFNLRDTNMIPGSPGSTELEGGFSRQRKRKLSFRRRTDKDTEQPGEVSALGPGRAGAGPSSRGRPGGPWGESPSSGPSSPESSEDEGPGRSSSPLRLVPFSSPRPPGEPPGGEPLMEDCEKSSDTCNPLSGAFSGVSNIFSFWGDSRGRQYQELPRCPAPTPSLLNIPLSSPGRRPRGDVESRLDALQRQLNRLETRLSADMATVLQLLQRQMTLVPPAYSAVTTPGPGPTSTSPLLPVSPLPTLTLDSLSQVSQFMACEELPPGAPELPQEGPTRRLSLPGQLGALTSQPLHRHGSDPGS
Chain of 11-beta-hydroxysteroid dehydrogenase 1 (P50172 whole entry): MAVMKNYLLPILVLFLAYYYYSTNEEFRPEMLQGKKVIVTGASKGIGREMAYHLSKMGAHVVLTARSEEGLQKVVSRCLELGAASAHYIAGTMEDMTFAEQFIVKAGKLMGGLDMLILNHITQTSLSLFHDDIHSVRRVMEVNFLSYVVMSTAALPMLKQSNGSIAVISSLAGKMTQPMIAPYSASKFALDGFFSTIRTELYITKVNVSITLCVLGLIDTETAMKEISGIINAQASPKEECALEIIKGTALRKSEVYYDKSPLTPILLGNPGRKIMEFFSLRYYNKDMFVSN
Chain of Cytochrome P450 2C9 (P11712 whole entry): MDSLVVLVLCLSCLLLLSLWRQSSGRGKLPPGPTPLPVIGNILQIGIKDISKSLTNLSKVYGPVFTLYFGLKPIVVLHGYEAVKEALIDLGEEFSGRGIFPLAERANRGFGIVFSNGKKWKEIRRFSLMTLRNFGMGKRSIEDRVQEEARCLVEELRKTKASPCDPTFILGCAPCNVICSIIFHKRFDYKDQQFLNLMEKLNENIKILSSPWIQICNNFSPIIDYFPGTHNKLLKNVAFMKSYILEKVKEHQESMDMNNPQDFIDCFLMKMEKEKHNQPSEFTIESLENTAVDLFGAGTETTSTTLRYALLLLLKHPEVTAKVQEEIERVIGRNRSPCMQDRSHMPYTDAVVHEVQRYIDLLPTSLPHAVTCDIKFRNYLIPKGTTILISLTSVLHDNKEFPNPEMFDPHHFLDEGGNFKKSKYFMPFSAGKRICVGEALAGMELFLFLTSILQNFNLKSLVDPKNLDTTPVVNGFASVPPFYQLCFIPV
Chain of Cytochrome P450 2D6 (P10635 whole entry): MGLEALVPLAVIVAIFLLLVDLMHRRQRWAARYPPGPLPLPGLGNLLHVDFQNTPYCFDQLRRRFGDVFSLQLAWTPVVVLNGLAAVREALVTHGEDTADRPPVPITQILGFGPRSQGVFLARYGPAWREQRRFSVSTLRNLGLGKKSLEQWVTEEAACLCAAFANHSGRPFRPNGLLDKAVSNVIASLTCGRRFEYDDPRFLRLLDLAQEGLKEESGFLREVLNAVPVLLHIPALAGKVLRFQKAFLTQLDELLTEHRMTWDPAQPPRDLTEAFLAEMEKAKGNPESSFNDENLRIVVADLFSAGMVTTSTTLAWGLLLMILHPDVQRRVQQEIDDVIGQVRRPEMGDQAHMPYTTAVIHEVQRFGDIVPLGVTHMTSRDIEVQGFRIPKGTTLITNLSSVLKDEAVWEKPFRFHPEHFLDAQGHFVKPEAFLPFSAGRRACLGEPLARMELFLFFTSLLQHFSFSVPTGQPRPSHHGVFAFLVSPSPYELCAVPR
Chain of Cytochrome P450 3A4 (P08684 whole entry): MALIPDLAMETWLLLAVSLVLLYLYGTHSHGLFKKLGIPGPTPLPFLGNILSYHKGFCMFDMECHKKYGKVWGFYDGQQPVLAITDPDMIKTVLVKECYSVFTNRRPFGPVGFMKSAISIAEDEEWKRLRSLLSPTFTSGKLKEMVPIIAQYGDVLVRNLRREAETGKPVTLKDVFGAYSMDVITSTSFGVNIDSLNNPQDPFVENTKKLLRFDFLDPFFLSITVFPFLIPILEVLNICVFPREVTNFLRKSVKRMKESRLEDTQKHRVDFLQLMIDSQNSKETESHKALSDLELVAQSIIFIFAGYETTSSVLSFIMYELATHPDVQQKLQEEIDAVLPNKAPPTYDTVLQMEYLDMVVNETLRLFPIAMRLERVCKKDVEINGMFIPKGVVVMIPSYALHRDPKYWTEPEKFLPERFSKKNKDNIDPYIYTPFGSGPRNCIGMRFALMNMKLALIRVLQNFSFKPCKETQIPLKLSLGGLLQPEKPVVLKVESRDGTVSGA

remaining at 10 min [1]: 78% | remaining at 10 min [2]: 48% | pIC50 [3]: 6.92 | inhibition [4]: < 50% | inhibition (INH) [5]: Active | inhibition (INH) [6]: Active | inhibition (INH) [7]: Active | inhibition (INH) [8]: Active | inhibition (INH) [9]: Active | pEC50 [10]: < 4.30 | Cmax [11]: 480 nM | AUC(0-t) at 8 h [12]: 2 µM·h | Activity [14]: inactive | Activity [15]: inactive | Activity [16]: inactive | inhibition [17]: inactive
Compound: O=C(O)CC1(c2ccc(F)cc2)C2CC3CC(C2)CC1C3 (configuration not stated)
inhibition (INH) [13]: Active
